# Hits are enriched below; roughly 1.4% of the tested compounds scored in any of these assays.
# APOBEC3A inh = human APOBEC3A DNA deaminase inhibition; P31941; inhibition, % at 20 µM; 0.41% of 330,000 active; recombinant A3A, FAM/TAMRA ssDNA deamination fluorescence;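 active = at least 40% inhibition at 20 µM here, with at most 30% in a related deaminase screen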;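 note: plate controls were A3A with DMSO for no effect and wells lacking A3A enzyme for full effect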
# Target sequence (P31941 whole entry, looked up): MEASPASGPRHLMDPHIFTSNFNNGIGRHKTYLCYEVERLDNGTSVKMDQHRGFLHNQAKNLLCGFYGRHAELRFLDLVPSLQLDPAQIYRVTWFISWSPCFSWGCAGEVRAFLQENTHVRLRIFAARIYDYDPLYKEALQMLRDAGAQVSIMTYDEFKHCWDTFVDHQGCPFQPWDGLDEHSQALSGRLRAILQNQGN
# CCR6 antagonist = blocks CCL20-driven beta-arrestin recruitment at human CCR6; CHO-K1 CCR6 PathHunter beta-arrestin, luminescence, CCL20-stimulated; inhibition, % at 20 µM; 0.49% of 340,000 active;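 active = compounds whose inhibition of the agonist-driven luminescence signal at 20 µM reaches about 50%, limit read from the data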;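 note: cells stimulated with CCL20 at 14 nM final; plate controls were DMSO with CCL20 for no effect and DMSO without agonist for full effect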
# APOBEC3G inh = blocks human APOBEC3G single-stranded DNA deamination | Q9HC16 | inhibition, % at 20 µM | 0.28% of 330,000 active | recombinant A3G, ssDNA deamination FAM/TAMRA fluorescence;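 active = inhibition of at least 40% at 20 µM, with no more than 30% in the related APOBEC3A deaminase screen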;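 note: plate controls were DMSO wells with A3G for no effect and wells lacking A3G enzyme for full effect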
# APJ ag = APJ receptor agonism. 0.11% of 330,000 active. CHO-K1 APJ PathHunter beta-arrestin, luminescence; 0% DMSO wells, 100% apelin. AID 2520. activation, % at 20 µM. P35414;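 active = activation more than six SD over the plate average, tested at 20 µM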;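 note: 0% = DMSO alone and 100% = apelin-13 at 10 nM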
# Target sequence (P35414 whole entry, looked up): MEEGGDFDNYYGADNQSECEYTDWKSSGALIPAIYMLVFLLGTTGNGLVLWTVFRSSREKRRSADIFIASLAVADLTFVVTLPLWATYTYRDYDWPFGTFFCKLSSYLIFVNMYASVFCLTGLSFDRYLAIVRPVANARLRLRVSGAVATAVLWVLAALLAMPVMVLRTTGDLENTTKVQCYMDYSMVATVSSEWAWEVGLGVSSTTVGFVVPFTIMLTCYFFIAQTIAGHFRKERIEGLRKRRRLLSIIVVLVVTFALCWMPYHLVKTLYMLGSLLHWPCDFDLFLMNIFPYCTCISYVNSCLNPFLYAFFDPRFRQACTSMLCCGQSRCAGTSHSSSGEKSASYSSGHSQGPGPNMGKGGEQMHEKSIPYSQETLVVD
#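 Assay system: CHO-K1 cells stably expressing ProLink-tagged human APJ and arrestin–beta-gal acceptor. Compound dosing: 20 µM single point, 1% DMSO. Times: 16-18 h seeding, 90 min dark compound exposure, 60 min detection. Detection: beta-gal luminescence. Evaluation: APJ–arrestin association signal. Controls: negative DMSO alone, positive Apelin-13 at 10 nM.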
# CXCR6 block = blocks human CXCR6 beta-arrestin recruitment; AID 602244; inhibition, % at 20 µM; O00574; 0.36% of 360,000 active; CHO-K1 PathHunter CXCR6 beta-arrestin, luminescence; in the data active = inhibition above about 34%, passing the limit was not always enough;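 note: antagonist mode with CXCL16 agonist at 10 nM final; 0% = 10 nM CXCL16 with DMSO and 100% = unstimulated wells without agonist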
# APJ antag = APJ receptor antagonism. CHO-K1 APJ beta-arrestin complementation, luminescence. inhibition, % at 20 µM. 0.32% of 330,000 active. AID 2521;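 active = inhibition above about 40% at 20 µM, limit read from the data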;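 note: cells challenged with 10 nM apelin-13 agonist together with compound; plate controls were apelin-13 plus DMSO wells for no effect and DMSO wells lacking apelin-13 for full effect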
# CXCR6 confirm = confirmation of human CXCR6 receptor antagonists. CHO-K1 CXCR6 PathHunter beta-arrestin, luminescence. shares compounds with CXCR6 block. AID 602409. 65% of 700 active. inhibition, % at 20 µM;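 active = mean inhibition over four retests above 40%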;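 note: receptor stimulated with 10 nM CXCL16 agonist; beta-galactosidase fragment complementation upon beta-arrestin recruitment to receptor; plate controls were CXCL16 plus DMSO for no effect and DMSO without CXCL16 for full effect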
# * hit, by the source's call; / = not tested or not shown.
SMILES,APOBEC3A inh,CCR6 antagonist,APOBEC3G inh,APJ ag,CXCR6 block,APJ antag,CXCR6 confirm
O=C(C=P(c1ccccc1)(c1ccccc1)c1ccccc1)c1ccccc1-c1ccccc1C(=O)C=P(c1ccccc1)(c1ccccc1)c1ccccc1,/,88.4*,/,/,70.6*,/,39.0
CCNC(=O)NC(=O)C(C)OC(=O)CCCSc1nc2ccccc2s1 (stereo unspecified),3.1,2.4,-2.9,-1.5,-1.1,-1.3,/
C=CCOc1ccc(C2C(C(=O)c3ccco3)=C(O)C(=O)N2CCCN(CC)CC)cc1 (stereo unspecified),-2.6,-11.4,-3.8,10.3,-6.3,11.5,/
COc1ccccc1N1CCN(C(=O)c2cccc(S(=O)(=O)N3CCCCCC3)c2)CC1,-1.5,4.5,-5.6,-4.8,-3.2,0.2,/
O=C(Nc1nnc(-c2cccs2)o1)c1cccc(Oc2ccccc2)c1,-2.9,33.6,-6.6,-2.8,44.5*,-45.0,36.9
CNC(=S)NNC(=O)CCn1nc(C)c(Br)c1C,0.3,-6.5,-0.7,-2.0,-0.7,20.5,/
COc1ccccc1CNC(=O)N1CCN(S(=O)(=O)c2ccccc2)CC1,-2.2,1.4,-8.5,-1.1,-10.1,0.9,/
Nc1ccc2nc(-c3ccc(-c4nc5ccc(N)cc5[nH]4)cc3)[nH]c2c1,11.7,-23.9,14.1,4.3,/,-17.8,/
COC(=O)c1cc(CSc2nc3ccc(C)cc3[nH]2)oc1C,-1.6,33.0,-5.0,-6.2,43.3*,27.5,41.2*
C[C@@H]1CC=C[C@@H]2[C@H]1C(=O)N(Cc1ccccc1)[C@H]2c1ccccc1Br,3.9,7.3,2.4,/,35.1*,/,4.8
N#CC(C#N)=C1C=CC=CN1/C(=C\c1ccco1)C(=O)c1ccc(-c2ccccc2)cc1,/,82.8*,/,/,44.0*,/,50.6*
C[n+]1ccc(/C=N/Nc2nc(Cl)c(C#N)c(Cl)c2Cl)cc1,5.6,55.8*,3.6,-6.0,42.5*,36.9,52.0*
CN1CCN(c2c(/C=N/O)c3ccccc3n2C)CC1,-4.1,5.0,-9.6,-4.1,-7.2,5.6,/
CN1/C(=C\C=N\O)C(C)(C)c2ccccc21,2.4,3.5,-1.4,-4.0,-8.4,10.4,/
Cc1nc2c(OCc3ccc(C(F)(F)F)cc3)cccn2c1N(C)CC1CC1,/,/,/,/,46.8*,/,24.1
CC(=NNC(=S)N1CCCCC1)c1cccc(C)n1,/,22.8,/,/,42.8*,/,20.4
O=C(NN(Cc1ccccc1)Cc1ccccc1)c1ccccc1,/,4.3,/,/,-0.2,/,/
CN(C)/C(=N\S(=O)(=O)c1ccc(Cl)cc1)c1ccc(F)cc1,-4.8,5.1,-8.9,-2.1,43.3*,11.1,-1.5
CC(Oc1ccc(F)cc1)C(=O)Nc1nc(-c2ccccn2)cs1 (stereo unspecified),10.0,71.4*,-3.4,-7.4,66.6*,-1.7,86.9*
CCCN1C(=O)CC(Sc2ncccc2C(=O)O)C1=O (stereo unspecified),-7.1,1.4,-5.2,-1.7,-3.5,11.9,/
Clc1cc(Cl)c(OCCCCn2cncn2)c(Cl)c1,-4.0,0.6,-6.8,0.0,-5.0,6.1,/
CC(OC(=O)c1ccco1)C(=O)NCc1ccc2c(c1)OCO2 (stereo unspecified),1.4,0.5,-5.5,-3.5,-3.5,-16.5,/
COc1ccc(C(=O)N2CCC2(C)C(=O)NC(C)C)cc1 (stereo unspecified),/,/,/,/,0.9,/,/
O=[N+]([O-])c1cc2no[n+]([O-])c2cc1N1CCCCC1,/,106.2*,/,/,99.6*,/,93.3*
O=C(/C=C/c1ccc(Cl)cc1)N(c1ccccn1)C1CCCCC1,-2.3,19.8,-10.2,-3.9,59.1*,9.2,8.5
SMILES,APOBEC3A inh,CCR6 antagonist,APOBEC3G inh,APJ ag,CXCR6 block,APJ antag,CXCR6 confirm
O=C(NCc1cccc(Cl)c1)c1ccc(CS(=O)Cc2ccccc2Cl)o1 (stereo unspecified),-5.4,19.6,-6.6,-3.3,0.6,21.6,/
COc1ccccc1CCC(=O)Nc1ccc(S(=O)(=O)Nc2ncccn2)cc1,/,/,/,/,-7.5,/,/
CCOC(=O)CSc1cccc2cccnc12,-1.1,69.2*,-2.8,-6.8,53.0*,37.1,65.4*
O=C(CSc1nnc(-c2ccco2)n1-c1ccccc1)N1CCOCC1,2.0,3.9,2.6,-5.7,63.4*,6.6,12.0
CCOC(=O)C1=C(C)N=c2s/c(=C/c3ccco3)c(=O)n2C1c1cccc(OC)c1 (stereo unspecified),14.0,37.3,1.7,-2.8,/,-19.3,/
Cc1ccc(S(=O)(=O)N(C)c2ccc3c(ncn3C)c2[N+](=O)[O-])cc1,-5.8,-8.2,-13.8,0.3,-12.8,11.6,/
Cc1ccsc1C(=O)N1CCN(S(=O)(=O)c2cccc(F)c2)CC1,-1.1,10.7,-3.7,-1.9,0.6,4.4,/
CCCCC(=O)NC(=S)NNC(=O)c1ccc(OC)cc1,-2.3,69.0*,31.5,-2.3,46.5*,39.8,48.1*
CCC(=O)N1CCc2cc(S(=O)(=O)CCC(=O)N(C)c3ccc(OC)cc3OC)ccc21,-8.4,8.8,-7.0,3.5,3.2,15.9,/
Cc1nc2nc[nH]c2cc1Br,-3.5,-4.8,-5.7,-0.5,3.3,18.8,/
COc1ccc(OC)c(NC(=O)C2(C)CCN2C(=O)Cc2ccc(Cl)cc2Cl)c1 (stereo unspecified),/,/,/,/,-1.7,/,/
CCc1ccccc1OCC(=O)Nc1nc(-c2cccnc2)cs1,-6.0,75.9*,-3.7,-4.4,51.3*,17.1,64.1*
O=C1c2cccc3c([N+](=O)[O-])ccc(c23)C(=O)N1c1ccccn1,-2.6,/,-7.6,0.0,51.8*,30.4,52.5*
O=C(C(=Cc1ccc(F)cc1)C(=O)c1ccccc1)c1ccccc1,/,/,/,/,42.3*,/,58.5*
CCCn1c(N)c(N(CCOC)C(=O)CSCC(=O)Nc2cccc(C)c2)c(=O)[nH]c1=O,3.2,5.8,-5.3,6.2,-7.2,6.7,/
CCCCn1c(N)c(C(=S)NC(=O)CC(C)(C)C)c(=O)n(C)c1=O,-3.5,/,-6.7,-2.1,38.9*,37.6,35.0
O=C1CC(Sc2nnnn2-c2ccccc2)C(=O)N1c1cccc(Cl)c1 (stereo unspecified),-4.4,/,-6.7,-1.0,94.0*,26.9,59.2*
CCOc1cc(/C=C2\C(=O)N(c3cccc(C(F)(F)F)c3)C(=O)c3ccccc32)ccc1O,-1.1,46.3,3.2,-2.1,44.3*,15.3,43.4*
CC(C)c1ccc(NC(=O)C(c2ccccc2)N2CC(=O)Nc3ccccc32)cc1 (stereo unspecified),-3.5,12.8,-9.0,-0.6,10.6,-4.4,/
